This is a sample that favours compounds with a hit; in the whole collection about 0.98% have one here.
Statin myotox sup – suppression of simvastatin myotoxicity; C2C12 myotubes + simvastatin, ATP luminescence, 48 h; scaled: DMSO 0, geranylgeraniol control 100; rescue of ATP level, % at 7.49 µM; 330,000 tested, 0.78% active;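 active = mean ATP rescue above about 67%, or every replicate alone reaching that limit, limit read from the data, passing the limit was not always enough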;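 note: myotubes were challenged with 10 µM simvastatin during compound exposure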
Rtt109 HAT inh – C. albicans Rtt109 histone acetyltransferase inhibition | 330,000 tested, 0.16% active | Q5AAJ8 | purified Rtt109/Vps75, ThioGlo CoA-SH fluorescence, 4 h | inhibition, % at 34.9 µM;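 active = inhibition of at least 50% in every replicate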
Target sequence (Q5AAJ8 whole entry, looked up): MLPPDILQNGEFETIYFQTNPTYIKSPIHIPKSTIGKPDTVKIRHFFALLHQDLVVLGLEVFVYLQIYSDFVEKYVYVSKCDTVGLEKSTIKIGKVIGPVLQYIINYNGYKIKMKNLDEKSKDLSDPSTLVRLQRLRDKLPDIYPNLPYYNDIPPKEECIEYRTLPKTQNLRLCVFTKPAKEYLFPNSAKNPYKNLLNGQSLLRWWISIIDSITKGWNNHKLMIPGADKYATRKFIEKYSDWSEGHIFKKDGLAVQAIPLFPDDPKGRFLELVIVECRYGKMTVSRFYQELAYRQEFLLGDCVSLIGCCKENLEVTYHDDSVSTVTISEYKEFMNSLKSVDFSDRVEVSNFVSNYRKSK
PGC1a acetyl inh – PGC1a acetylation modulation, inhibitor mode; U2OS PGC1a acetylation, AlphaScreen anti-acetyl-lysine; with virally co-expressed GCN5 acetyltransferase; 350,000 tested, 0.17% active; inhibition, % at 15.6 µM;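 active = every replicate shows inhibition of at least 40%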;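 note: 0% = neutral control wells and 100% = positive control wells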
ERAP1 inh – ERAP1 (human) enzyme inhibition; Q9NZ08; 340,000 tested, 0.15% active; AID 652197; inhibition, % at 10.7 µM; recombinant ERAP1, Leu-AMC fluorescence, 60 min;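 active = mean replicate inhibition of at least 30%, or all replicates individually reaching that 30% level; inactive = mean below 30% and not every replicate reaching it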;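 note: 0% = neutral control wells and 100% = L-leucinethiol positive control wells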
S100A4 inh HTS – S100A4-myosin IIA interaction inhibition; P26447; S100A4/TAMRA-MyoIIA peptide fluorescence polarization; inhibition, % at 10.7 µM; 360,000 tested, 0.14% active;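 active = mean inhibition of at least 70% across replicates, with every replicate also reaching that level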
Target sequence (P26447 whole entry, looked up): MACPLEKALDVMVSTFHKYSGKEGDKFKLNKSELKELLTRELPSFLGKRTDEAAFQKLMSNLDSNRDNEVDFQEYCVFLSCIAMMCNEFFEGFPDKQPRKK
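Test system – S100A4 monomer (human) · Compound – single-point compound testing · Schedule – 5 min incubation before reading · Probe or stimulus – TAMRA-labelled myosin IIA heavy-chain peptide probe, 5 nM · Benchmarks – neutral control DMSO, positive control TFP · Medium – Calcium-containing HEPES buffer, pH 7.2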
* hit, by the source's call; / = not tested or not shown.

SMILES	Statin myotox sup	Rtt109 HAT inh	PGC1a acetyl inh	ERAP1 inh	S100A4 inh HTS
O=S(=O)(c1ccccc1F)N1CCCCN2[C@@H](CO)[C@@H](c3ccc(-c4cccnc4)cc3)[C@@H]2C1	/	/	2	-2	8
COc1ccc(-c2[nH]ncc2-c2ccc3c(c2)OCCO3)c(O)c1	/	3	53*	/	/
Cc1ccc(-c2nnn(CC(=O)N(CCCO)C(C(=O)NC3CCCC3)c3ccc(Cl)cc3)n2)o1 (stereo not drawn)	80*	-6	-14	-4	0
COc1ccc(S(=O)(=O)Nc2cc3c4c(oc3c3ccccc23)CCCC4=O)cc1	77*	-4	-34	/	/
Cc1nc2ccccn2c1-c1nnco1	72*	0	9	/	/
COc1cccc(S(=O)(=O)N(C)C[C@H]2OCc3ccccc3-c3c(n(C)c4ccccc34)C(=O)N([C@H](C)CO)C[C@H]2C)c1	80*	/	-5	-2	1
O=c1[nH]c(CN2CCCCC2)nc2c1C1(CCCCC1)Cc1ccccc1-2	91*	7	-9	/	/
CC(C)Oc1ccc(C(=O)NCc2ccco2)cc1	127*	-9	6	/	/
NC(=O)CCc1c[nH]c2ccccc12	109*	6	-4	/	/
C[C@@H]1CN([C@@H](C)CO)C(=O)c2cc(NC(=O)CCCN(C)C)ccc2O[C@@H](C)CCCCO[C@@H]1CN(C)S(=O)(=O)c1ccccc1	/	/	-6	-1	5
CCOc1ccc(N2CC(C(=O)Nc3ccc(S(=O)(=O)NCC4CCCO4)cc3)CC2=O)cc1 (stereo not drawn)	24	-11	56*	-4	-5
O=C(Cc1ccccc1)NCc1cccnc1	-1	8	12	2	-4
CCCNC(=O)[C@H]1[C@H](CO)[C@H]2Cn3c(ccc(-c4ccc(F)cc4)c3=O)[C@@H]1N2CCC	-5	/	/	0	14
C[C@@H]1CN([C@H](C)CO)C(=O)c2cc(NC(=O)Nc3ccccc3)ccc2O[C@H]1CN(C)C(=O)Nc1cccc2ccccc12	6	/	1	-3	-5
CNC[C@H]1Oc2c(NC(=O)c3ccc(-c4nccs4)cc3)cccc2C(=O)N([C@H](C)CO)C[C@@H]1C	-4	/	-1	0	-17
O=C(c1ccccc1)c1ccc(Cn2cc(CCCO)nn2)cc1	150*	-6	-6	-3	-7
CO[C@H]1CN(C)C(=O)c2ccc(NC(C)=O)cc2OC[C@@H](C)N(Cc2cc(F)ccc2F)C[C@H]1C	6	/	2	2	5
O=c1c2[nH]c3cccc(Cl)c3c2ncn1CCN1CCCCC1	103*	-12	1	/	/
CNC[C@H]1OCCCC[C@H](C)Oc2ccc(NC(=O)NC(C)C)cc2C(=O)N([C@H](C)CO)C[C@@H]1C	/	/	5	1	6
COc1ccc2c3c([nH]c2c1)[C@H](CO)N(C(=O)C1CCC1)CC31CN(C(=O)NC(C)C)C1	/	/	4	-5	1
CCCC(=O)Nc1ccc(C(=O)NNC(=O)c2cccs2)cc1	8	3	-3	3	-4
COc1ccc(CN2C[C@H](O)COC[C@@H]3O[C@@H](CC(=O)N(C)C)CC[C@H]32)cc1	10	/	-1	-1	94*
CC(C)(C)NC(=O)Cn1nc(C(F)(F)F)c2c1CCCC2	/	-3	1	2	-1
O=C(O)C1=NN(c2ccccc2)C(=O)CC1	7	2	9	2	-1
NC(=O)c1cc(S(=O)(=O)NCc2ccc(F)cc2)cs1	4	-3	/	-1	-8
SMILES	Statin myotox sup	Rtt109 HAT inh	PGC1a acetyl inh	ERAP1 inh	S100A4 inh HTS
O=C(NCC(=O)N(Cc1cccs1)C(C(=O)NC1CCCCC1)c1cccnc1)c1ccco1 (stereo not drawn)	133*	1	-8	/	/
C[C@@H]1CCCCO[C@H](CN(C)Cc2ccncc2)[C@@H](C)CN([C@@H](C)CO)C(=O)c2cc(NS(=O)(=O)c3ccc(F)cc3)ccc2O1	/	/	3	1	-7
C[C@H]1CN([C@@H](C)CO)C(=O)Cc2cc(NC(=O)Nc3ccccc3)ccc2O[C@@H]1CN(C)S(=O)(=O)c1ccc(F)cc1	-22	/	2	3	10
C[C@H]1CN([C@@H](C)CO)C(=O)c2cc(C#Cc3ccccn3)cnc2O[C@H]1CN(C)CC1CCCC1	3	/	-10	/	/
O=C(Nc1ccc(Cl)cc1)N1C[C@H]2[C@@H](c3ccccc31)[C@H](CO)N2C(=O)c1ccccn1	0	/	-8	-2	-14
FC(F)(F)c1nc2nncn2c2c1CCCCC2	149*	-42	-6	/	/
N#CCCN1CCn2c1nc1ccccc12	-3	-1	/	/	/
COc1cccc(NC(=O)CSc2nnc(-c3cc(-c4ccccn4)nc4ccccc34)o2)c1	83*	1	0	/	/
O=C(C1CCCO1)N1CCN(C(=S)Nc2ccc(Cl)cc2Cl)CC1 (stereo not drawn)	/	53*	/	-3	-7
O=C(CC(=O)NCc1cccnc1)NCc1cccnc1	111*	-23	-5	/	/
CC(C)CC(C(=O)Nc1oc(-c2ccco2)c(-c2ccco2)c1C#N)N1C(=O)c2ccccc2C1=O (stereo not drawn)	117*	-4	-2	/	/
C[C@H](CO)N1C[C@H](C)[C@@H](CN(C)C(=O)C2CCOCC2)Oc2ncc(C3=CCCCC3)cc2C1=O	23	/	-7	3	11
CCOC(=O)c1oc2cccc(O)c2c1C	-16	16	2	/	/
CCN1[C@@H]2Cn3c(ccc(-c4ccccc4)c3=O)[C@H]1[C@@H](C(=O)NC1CCC1)[C@@H]2CO	-7	/	6	/	/
CC(C)[C@@H](C(=O)N[C@@H](CCc1ccc(O)cc1)C(=O)O)N(C)C(=O)[C@H](CO)NC(=O)[C@@H](O)[C@H](N)CCCCCCCCl	28	/	-5	62*	-4
O=C(CN1CCCCC1)Nc1ccc(C(F)(F)F)cc1Cl	91*	1	-17	-2	3
CCS(=O)(=O)N[C@@H]1CC[C@@H](CC(=O)NC2Cc3ccccc3C2)O[C@@H]1CO	5	/	0	-1	-1
COc1cc(C=C2NC(=O)NC2=O)ccc1O	-1	/	-7	1	9
O=C(C1CCCC1)N1C[C@H]2[C@@H](c3ccccc31)[C@@H](CO)N2C(=O)c1ccccc1F	-7	/	-4	2	5
COc1ccc2c3c([nH]c2c1)[C@H](CO)N(Cc1cc(F)ccc1F)CC31CN(C)C1	/	/	7	40*	-32
CCCNC(=O)N[C@@H]1C=C[C@H](CC(=O)NCCc2ccccc2)O[C@@H]1CO	3	/	4	/	/

High-throughput results: PubChem BioAssay, Broad Institute
